The text below walks through data of ChEMBL document CHEMBL2177039, “Identification of a chemical probe for bromo and extra C-terminal bromodomain inhibition through optimization of a fragment-derived hit” (J Med Chem, 2012).

Series [1] concerns the target Bromodomain-containing protein 4 (Homo sapiens, UniProt O60885). In words: Inhibition of BRD4 isoform 1 by AlphaScreen assay. Summed up: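 His-tagged bromodomain protein preincubated 30 min at room temperature with compound in 50 mM HEPES, 100 mM NaCl, 0.1% BSA, pH 7.4, plus 0.05% CHAPS; biotinylated peptide added for a further 30 min; streptavidin donor and nickel chelate acceptor beads (25 µg/ml each) then added, 60 min in the dark.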

Series [2] is described as follows: Tmax in mouse at 2 mg/kg, sc. The class given is ADME, organism-based. Set-up: dose 2 mg/kg, route subcutaneous. As to conditions: in vivo.
A short description of series [3]: Drug concentration in rat gut at 1 mg/kg, iv measured 7 hrs post dose. The class given is ADME, organism-based. The arrangement: dose 1 mg/kg, route intravenous. As to conditions: read-out: Drug uptake.
Series [4] deals with Bromodomain testis-specific protein (Homo sapiens) (UniProt Q58F21). In words: Binding affinity to BRDT isoform 1 assessed as change in melting temperature at 10 uM by thermal shift assay.
Series [5] in a line: Cmax in mouse at 2 mg/kg, sc. Format: ADME, organism-based. Set-up: dose 2 mg/kg, route subcutaneous. The following applies: in vivo.
In series [6] the target is T1, CREB-binding protein (Homo sapiens, UniProt Q92793). Nature of the series: Binding affinity to CREBBP by SPR method.
Series [7] in a line: Half life in mouse at 2 mg/kg, sc. Format: ADME, organism-based. Set-up: dose 2 mg/kg, route subcutaneous. The following applies: in vivo.
Series [8] deals with Bromodomain-containing protein 3 (Homo sapiens) (UniProt Q15059). Nature of the series: Binding affinity to BRD3 isoform 2 assessed as change in melting temperature at 10 uM by thermal shift assay.
Sequence of Bromodomain-containing protein 3 (Homo sapiens) (Q15059 2-726 limits assumed): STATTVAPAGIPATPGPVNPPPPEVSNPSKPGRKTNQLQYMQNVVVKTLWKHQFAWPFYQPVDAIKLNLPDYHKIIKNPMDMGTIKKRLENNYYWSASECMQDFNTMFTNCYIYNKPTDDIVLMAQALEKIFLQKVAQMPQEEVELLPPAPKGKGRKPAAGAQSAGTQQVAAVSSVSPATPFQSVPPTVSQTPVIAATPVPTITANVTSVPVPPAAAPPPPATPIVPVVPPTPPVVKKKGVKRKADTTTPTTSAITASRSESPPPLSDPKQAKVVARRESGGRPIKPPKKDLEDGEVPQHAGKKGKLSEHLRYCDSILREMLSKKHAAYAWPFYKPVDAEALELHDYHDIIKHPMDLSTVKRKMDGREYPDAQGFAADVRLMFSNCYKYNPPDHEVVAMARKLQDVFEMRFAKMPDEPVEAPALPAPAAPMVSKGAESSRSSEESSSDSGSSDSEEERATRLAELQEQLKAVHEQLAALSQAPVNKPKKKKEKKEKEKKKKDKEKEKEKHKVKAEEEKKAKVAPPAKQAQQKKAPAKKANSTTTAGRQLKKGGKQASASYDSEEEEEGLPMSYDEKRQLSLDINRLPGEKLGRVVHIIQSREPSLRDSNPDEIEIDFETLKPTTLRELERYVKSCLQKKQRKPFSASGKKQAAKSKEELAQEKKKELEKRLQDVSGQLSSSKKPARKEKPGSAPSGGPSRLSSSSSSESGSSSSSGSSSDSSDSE
A further series concerns Liver microsomes. In words: Half life in rat liver microsomes. The class given is ADME, Microsome.
A short description of series [9]: Plasma clearance in rat at 1 mg/kg, iv. Set-up: dose 1 mg/kg, route intravenous. Format: ADME, organism-based.
Series [10] is described as follows: Protein binding in rat plasma. The class given is ADME, cell-free. The following applies: read-out: PPB (converted).
For series [11], the target named is Histone acetyltransferase KAT2B (Homo sapiens) (UniProt Q92831). In words: Binding affinity to PCAF assessed as change in melting temperature at 10 uM by thermal shift assay.
Sequence of Histone acetyltransferase KAT2B (Homo sapiens) (Q92831 whole entry, looked up): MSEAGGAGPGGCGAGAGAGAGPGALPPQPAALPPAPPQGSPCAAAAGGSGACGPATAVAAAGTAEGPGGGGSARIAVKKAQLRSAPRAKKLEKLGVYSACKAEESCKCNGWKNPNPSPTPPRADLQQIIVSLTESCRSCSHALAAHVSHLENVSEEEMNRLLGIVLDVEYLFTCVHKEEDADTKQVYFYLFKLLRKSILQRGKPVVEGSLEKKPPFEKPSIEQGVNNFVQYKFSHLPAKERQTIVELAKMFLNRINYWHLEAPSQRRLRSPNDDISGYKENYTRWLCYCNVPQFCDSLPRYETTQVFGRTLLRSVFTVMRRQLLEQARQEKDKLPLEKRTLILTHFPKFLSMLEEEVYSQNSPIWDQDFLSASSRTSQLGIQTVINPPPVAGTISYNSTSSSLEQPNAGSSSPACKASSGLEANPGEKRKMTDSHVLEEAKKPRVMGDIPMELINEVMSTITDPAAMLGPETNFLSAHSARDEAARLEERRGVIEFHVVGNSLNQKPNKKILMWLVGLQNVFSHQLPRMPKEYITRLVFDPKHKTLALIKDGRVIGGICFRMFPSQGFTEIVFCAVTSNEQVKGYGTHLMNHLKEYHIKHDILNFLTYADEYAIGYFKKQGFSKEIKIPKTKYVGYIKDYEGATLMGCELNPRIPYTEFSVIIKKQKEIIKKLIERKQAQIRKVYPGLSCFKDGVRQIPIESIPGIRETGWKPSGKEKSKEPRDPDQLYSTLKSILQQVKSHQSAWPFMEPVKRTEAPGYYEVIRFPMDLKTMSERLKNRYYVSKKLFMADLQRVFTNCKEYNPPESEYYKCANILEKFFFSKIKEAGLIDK
Series [12] in a line: Half life in rat at 1 mg/kg, iv. Format: ADME, organism-based. Set-up: dose 1 mg/kg, route intravenous. As to conditions: in vivo.
Series [13] in a line: Volume of distribution in rat at 1 mg/kg, iv. The class given is ADME, organism-based. Set-up: dose 1 mg/kg, route intravenous. The following applies: in vivo.
The target in series [14] is Bromodomain-containing protein 3 (Homo sapiens) (UniProt Q15059). Nature of the series: Binding affinity to BRD3 isoform 1 assessed as change in melting temperature at 10 uM by thermal shift assay.
The nature of series [15]: Oral bioavailability […] in rat at 2 mg/kg. As to conditions: in vivo. The class given is ADME, organism-based.
The target of series [16] is T1, CREB-binding protein. In words: Binding affinity to CREBBP assessed as change in melting temperature at 10 uM by thermal shift assay.
Target sequence in this assay (Q92793 2-2442 limits assumed): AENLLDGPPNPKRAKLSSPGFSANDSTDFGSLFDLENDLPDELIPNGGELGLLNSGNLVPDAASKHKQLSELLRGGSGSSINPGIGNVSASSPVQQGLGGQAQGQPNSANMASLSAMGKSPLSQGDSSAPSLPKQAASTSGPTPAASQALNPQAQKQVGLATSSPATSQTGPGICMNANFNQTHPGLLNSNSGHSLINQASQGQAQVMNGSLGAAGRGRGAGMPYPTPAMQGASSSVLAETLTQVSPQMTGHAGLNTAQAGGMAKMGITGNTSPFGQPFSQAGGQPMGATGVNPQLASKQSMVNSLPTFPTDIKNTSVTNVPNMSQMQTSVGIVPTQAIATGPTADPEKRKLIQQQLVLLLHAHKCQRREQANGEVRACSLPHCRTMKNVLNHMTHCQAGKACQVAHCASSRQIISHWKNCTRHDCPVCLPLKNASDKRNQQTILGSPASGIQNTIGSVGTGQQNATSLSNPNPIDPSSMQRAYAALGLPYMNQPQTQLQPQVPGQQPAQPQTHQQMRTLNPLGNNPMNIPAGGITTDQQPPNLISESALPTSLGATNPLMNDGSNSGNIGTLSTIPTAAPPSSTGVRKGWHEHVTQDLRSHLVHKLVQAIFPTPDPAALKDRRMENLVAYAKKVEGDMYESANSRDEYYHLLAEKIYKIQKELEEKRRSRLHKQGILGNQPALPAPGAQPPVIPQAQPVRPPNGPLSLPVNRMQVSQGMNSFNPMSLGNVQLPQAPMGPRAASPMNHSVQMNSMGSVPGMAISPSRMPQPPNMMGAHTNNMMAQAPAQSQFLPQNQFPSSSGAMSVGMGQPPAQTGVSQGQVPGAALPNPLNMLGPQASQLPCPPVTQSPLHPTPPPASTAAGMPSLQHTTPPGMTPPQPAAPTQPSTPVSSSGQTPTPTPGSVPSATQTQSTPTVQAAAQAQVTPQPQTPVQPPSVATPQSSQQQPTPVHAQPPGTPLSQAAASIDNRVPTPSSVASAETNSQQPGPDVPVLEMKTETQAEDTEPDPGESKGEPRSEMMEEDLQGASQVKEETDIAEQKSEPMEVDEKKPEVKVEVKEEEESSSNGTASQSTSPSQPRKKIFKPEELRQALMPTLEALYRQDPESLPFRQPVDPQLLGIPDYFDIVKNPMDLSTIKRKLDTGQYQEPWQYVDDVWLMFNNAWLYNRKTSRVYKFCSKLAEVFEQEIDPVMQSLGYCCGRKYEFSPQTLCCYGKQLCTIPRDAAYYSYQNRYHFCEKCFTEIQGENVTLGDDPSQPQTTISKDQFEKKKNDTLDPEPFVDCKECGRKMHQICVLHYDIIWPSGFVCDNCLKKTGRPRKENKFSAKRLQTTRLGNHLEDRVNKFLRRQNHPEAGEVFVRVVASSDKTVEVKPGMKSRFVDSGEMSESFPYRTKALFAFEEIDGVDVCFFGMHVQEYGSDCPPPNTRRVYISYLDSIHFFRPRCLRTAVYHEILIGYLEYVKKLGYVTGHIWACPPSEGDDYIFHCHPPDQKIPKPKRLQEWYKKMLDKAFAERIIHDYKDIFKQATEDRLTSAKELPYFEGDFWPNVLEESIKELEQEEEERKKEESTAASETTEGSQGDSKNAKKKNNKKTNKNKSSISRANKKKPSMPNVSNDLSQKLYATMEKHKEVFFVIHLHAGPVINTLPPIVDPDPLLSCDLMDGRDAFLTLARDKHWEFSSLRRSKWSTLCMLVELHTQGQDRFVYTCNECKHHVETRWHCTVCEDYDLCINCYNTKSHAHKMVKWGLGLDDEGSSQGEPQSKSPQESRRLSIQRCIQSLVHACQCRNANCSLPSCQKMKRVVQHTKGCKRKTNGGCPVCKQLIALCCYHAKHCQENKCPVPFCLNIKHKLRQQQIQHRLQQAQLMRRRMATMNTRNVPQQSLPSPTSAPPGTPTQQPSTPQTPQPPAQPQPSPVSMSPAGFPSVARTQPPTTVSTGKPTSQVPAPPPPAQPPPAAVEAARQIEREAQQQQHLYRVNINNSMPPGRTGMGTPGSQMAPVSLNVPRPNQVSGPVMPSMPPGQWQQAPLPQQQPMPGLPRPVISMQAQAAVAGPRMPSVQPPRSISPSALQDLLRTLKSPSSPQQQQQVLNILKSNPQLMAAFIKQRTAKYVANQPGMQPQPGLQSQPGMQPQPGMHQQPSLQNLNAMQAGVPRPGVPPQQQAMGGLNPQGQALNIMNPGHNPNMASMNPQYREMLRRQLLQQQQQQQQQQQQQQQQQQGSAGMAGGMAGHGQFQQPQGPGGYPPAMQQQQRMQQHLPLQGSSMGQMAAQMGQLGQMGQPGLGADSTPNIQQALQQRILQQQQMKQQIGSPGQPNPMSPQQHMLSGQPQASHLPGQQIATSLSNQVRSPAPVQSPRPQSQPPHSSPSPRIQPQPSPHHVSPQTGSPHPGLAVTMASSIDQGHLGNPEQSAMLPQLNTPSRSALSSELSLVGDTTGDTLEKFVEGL
The subject of a further series is PBMC. Nature of the series: Inhibition of LPS-induced IL6 production in human PBMC by ELISA. The class given is functional, cell-based. Summed up:
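Mononuclear cells washed in Ca/Mg-free PBS, then RPMI + 5% FBS; plated at 2E5 cells/well. Compound added at 0.1% DMSO final and preincubated 30 min; stimulated with ultrapure LPS O111:B4 at 0.5 ng/ml final. Supernatants collected after 20 h; cytokines measured by multiplex ELISA.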

The target of series [17] is Protein polybromo-1 (Homo sapiens) (UniProt Q86U86). In words: Binding affinity to pb1 isoform 5 assessed as change in melting temperature at 10 uM by thermal shift assay.
Series [18] concerns the target Bromodomain adjacent to zinc finger domain protein 2B (Homo sapiens) (UniProt Q9UIF8). Nature of the series: Binding affinity to BAZ2B assessed as change in melting temperature at 10 uM by thermal shift assay.
Series [19] concerns the target Bromodomain-containing protein 2 (Homo sapiens) (UniProt P25440). Nature of the series: Binding affinity to BRD2 isoform 1 assessed as change in melting temperature at 10 uM by thermal shift assay.
The target is the same in series [20]. Nature of the series: Binding affinity to BRD2 isoform 2 assessed as change in melting temperature at 10 uM by thermal shift assay.

Sequence of Bromodomain-containing protein 2 (Homo sapiens) (P25440 whole entry, looked up, canonical isoform): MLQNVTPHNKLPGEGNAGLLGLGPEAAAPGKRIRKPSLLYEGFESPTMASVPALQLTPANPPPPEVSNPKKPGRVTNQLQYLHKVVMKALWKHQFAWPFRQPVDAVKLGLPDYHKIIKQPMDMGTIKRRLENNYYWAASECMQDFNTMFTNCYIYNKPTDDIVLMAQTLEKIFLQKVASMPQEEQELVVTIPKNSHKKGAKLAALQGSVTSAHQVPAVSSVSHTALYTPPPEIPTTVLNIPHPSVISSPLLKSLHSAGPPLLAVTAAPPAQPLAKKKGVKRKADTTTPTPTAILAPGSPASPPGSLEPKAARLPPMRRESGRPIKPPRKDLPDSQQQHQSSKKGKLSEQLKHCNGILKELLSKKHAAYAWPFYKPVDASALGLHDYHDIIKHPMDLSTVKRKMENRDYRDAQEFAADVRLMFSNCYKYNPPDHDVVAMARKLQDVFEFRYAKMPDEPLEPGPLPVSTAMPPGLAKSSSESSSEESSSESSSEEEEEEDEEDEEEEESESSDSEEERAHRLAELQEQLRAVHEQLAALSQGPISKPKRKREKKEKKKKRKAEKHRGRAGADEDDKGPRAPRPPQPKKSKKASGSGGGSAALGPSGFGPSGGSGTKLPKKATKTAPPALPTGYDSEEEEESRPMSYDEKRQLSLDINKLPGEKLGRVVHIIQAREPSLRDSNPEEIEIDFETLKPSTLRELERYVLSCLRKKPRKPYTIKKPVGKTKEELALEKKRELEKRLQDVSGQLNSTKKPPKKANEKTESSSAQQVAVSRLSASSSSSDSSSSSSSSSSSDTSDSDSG

For `Cc1ccc(S(=O)(=O)Nc2ccc3c(c2)CN(C)C(=O)N3)cc1`, in series [1], the IC50 was 390 nM.

`COc1ccccc1S(=O)(=O)Nc1ccc2c(c1)CN(C)C(=O)N2`: in series [2], the Tmax stood at 1 h. Moreover, in [3], the concentration at 7 h came out at 62 ng/mL. In addition, the ΔTm in [4] stood at 2.08 °C; in series [8] it was 5.45 °C; in series [11], 0.81 °C; in [14], 5.24 °C; on CREB-binding protein [16] it was 1.7 °C; in [17] it was 0.83 °C. Also, the ΔTm in [18] is 0.3 °C; in series [19], 4.61 °C; in series [20] it was 5.32 °C. For the same compound, the Cmax in [5] was found to be 58 ng/mL. On CREB-binding protein [6], the affinity, expressed as Kd, was 49000 nM. In addition, the half-life was 2 h in [7] and 1 h in series [12]. In the series with Liver microsomes, this compound showed a t1/2 of more than 2 h. The compound also registered a clearance in series [9] of 18 mL/min/kg. Besides, the fraction unbound in series [10] was 0.31. In series [13], this compound showed a Vd of 1 L/kg. Further, the bioavailability in series [15] stood at 32%. The compound further showed an EC50 in the series with PBMC of 1890 nM.

For the compound `CN1Cc2cc(NS(=O)(=O)c3ccccc3)ccc2NC1=O`, the half-maximal inhibitory concentration (IC50) in series [1] is 880 nM.

For `COc1cccc(S(=O)(=O)Nc2ccc3c(c2)CN(C)C(=O)N3)c1`, the half-maximal inhibitory concentration (IC50) in series [1] came out at 730 nM.

With `CN1Cc2cc(S(=O)(=O)N3CCCC3)ccc2NC1=O`, the IC50 in series [1] turned out to be 4800 nM.

For `CCNS(=O)(=O)c1ccc2c(c1)CN(C)C(=O)N2`, half-maximal inhibition in series [1] (IC50) was put at 1900 nM.

For `CN1Cc2cc(NS(=O)(=O)c3ccc(C#N)cc3)ccc2NC1=O`, the midpoint of inhibition in series [1], the IC50, lay at 2300 nM.

`Cc1ccccc1S(=O)(=O)Nc1ccc2c(c1)CN(C)C(=O)N2` came in with a concentration for half-maximal inhibition (IC50) in [1] of 220 nM.

Compound `CN1Cc2cc(NS(=O)(=O)c3ccccc3F)ccc2NC1=O` registered an IC50 in series [1] of 360 nM.

For the compound `CN1Cc2cc(NS(=O)(=O)c3ccccc3C(F)(F)F)ccc2NC1=O`, the IC50 in series [1] is 470 nM.

Compound `COc1ccc(S(=O)(=O)Nc2ccc3c(c2)CN(C)C(=O)N3)cc1` had a concentration for half-maximal inhibition (IC50) in series [1] of 880 nM.

On to `CN1Cc2cc(NS(=O)(=O)c3ccc(F)cc3Cl)ccc2NC1=O`, for which, in series [1], the IC50 came to 180 nM.
